Source: ChEMBL document CHEMBL4622986, “Synthesis and Anti-HCV Activity of Sugar-Modified Guanosine Analogues: Discovery of AL-611 as an HCV NS5B Polymerase Inhibitor for the Treatment of Chronic Hepatitis C” (J Med Chem, 2020)

Tests used:
Hepatitis C virus = experiment: Antiviral activity against HCV con1 subgenomic replicon infected in human HuH7 cells assessed as reduction in viral RNA level by qRT-PCR analysis; format: functional, organism-based, Hepacivirus hominis; conditions: isolate Con1, Huh-7
How it was run: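 Huh-7 cells carrying a subgenomic Con1 HCV replicon (neomycin phosphotransferase, kept under 0.25 mg/ml G418) were exposed to serially diluted compound in DMEM with 2% FBS and 0.5% DMSO, without G418, at 37 °C. Total RNA was extracted and HCV RNA copies were measured by multiplex QRT-PCR (Taqman). EC50 was obtained by 4-parameter curve fit.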

[1] = Cytotoxicity against human A549 cells incubated for 8 days by cellTiter-Glo assay; format: cell-based
How it was run: (§1)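 Cells (1×10^5/well) on collagen I-coated wells, first kept 8 days in recommended medium without drug, then exposed to compound for 8 days with refeeding every other day. Viability read by CellTiter-Glo luminescence; CC50 derived by curve fitting.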

[2] = Cytotoxicity against human HepG2 cells incubated for 8 days by cellTiter-Glo assay; format: cell-based; how it was run: as §1
[3] = Prodrug activation in human hepatocytes assessed as [[(2S,3S,4R,5R)-5-(2-amino-6-oxo-1H-purin-9-yl)-2,4-difluoro-3-hydroxy-4-methyl-tetrahydrofuran-2-yl]methoxy-hydroxy-phosphoryl]phosphono hydrogen phosphate metabolite formation after 24 to 48 hrs by LC-MS/MS analysis; format: ADME, cell-based, Hepatocyte
[4] = Prodrug activation in human hepatocytes assessed as half life of [[(2S,3S,4R,5R)-5-(2-amino-6-oxo-1H-purin-9-yl)-2,4-difluoro-3-hydroxy-4-methyl-tetrahydrofuran-2-yl]methoxy-hydroxy-phosphoryl]phosphono hydrogen phosphate metabolite at 50 uM incubated for 24 hrs followed by medium replacement measured after 6 hrs by LC-MS/MS analysis; format: ADME, cell-based, Hepatocyte
How it was run: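 Primary human hepatocytes acclimated overnight at 37 °C, 5% CO2, then given 50 μM compound for 24 h. Medium replaced with blank medium and cells sampled at 0, 3, 6, 10, 24 and 48 h. Cells washed with cold saline and lysed in 70/30 methanol/water; NTP measured by LC-MS/MS. Half-life obtained by first-order fit of the terminal phase (n = 3).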

[5] = Cytotoxicity against human U937 cells incubated for 8 days by cellTiter-Glo assay; format: cell-based, U-937; how it was run: as §1
[6] = Cytotoxicity against human HeLa cells incubated for 8 days by cellTiter-Glo assay; format: cell-based; how it was run: as §1
[7] = Prodrug activation in human hepatocytes assessed as time at which [[(2S,3S,4R,5R)-5-(2-amino-6-oxo-1H-purin-9-yl)-2,4-difluoro-3-hydroxy-4-methyl-tetrahydrofuran-2-yl]methoxy-hydroxy-phosphoryl]phosphono hydrogen phosphate metabolite formation reached steady state at 10 uM incubated for 2 to 72 hrs by LC-MS/MS analysis; format: ADME, cell-based, Hepatocyte
How it was run: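 Primary human hepatocytes acclimated overnight at 37 °C, 5% CO2, then continuously incubated with 10 μM compound and sampled over 2-72 h. Cells washed with cold saline and lysed in 70/30 methanol/water. Intracellular NTP quantified by negative-ion LC-MS/MS against standards spiked into untreated hepatocyte lysate.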

[8] = Cytotoxicity against human HuH7 cells infected with HCV con1 subgenomic replicon assessed as reduction in cell viability measured after 3 days by CellTiter-blue cell viability assay; format: cell-based, Huh-7
How it was run: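 Run in the replicon-bearing Huh-7 cells under the same settings as the antiviral read (DMEM, 2% FBS, 0.5% DMSO, no G418, 37 °C). After 3 days of treatment, viability was read with CellTiter-Blue and CC50 was derived by curve fitting.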

[9] = Prodrug activation in human hepatocytes assessed as [[(2S,3S,4R,5R)-5-(2-amino-6-oxo-1H-purin-9-yl)-2,4-difluoro-3-hydroxy-4-methyl-tetrahydrofuran-2-yl]methoxy-hydroxy-phosphoryl]phosphono hydrogen phosphate metabolite formation per million cells at 50 uM incubated for 24 hrs by LC-MS/MS analysis; format: ADME, cell-based, Hepatocyte
How it was run: (§2)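 Primary human hepatocytes (1.5-2 million cells/well) acclimated overnight at 37 °C, 5% CO2, then incubated 24 h with 50 μM extracellular compound. Cells washed with cold 0.9% NaCl and lysed in 70/30 methanol/water. Extract dried and reconstituted, then analysed by LC-MS/MS with an internal standard; reported as pmol per million cells.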

[10] = Cytotoxicity against human MT4 cells incubated for 8 days by cellTiter-Glo assay; format: cell-based; how it was run: as §1
[11] = Prodrug activation in Beagle dog assessed as [[(2S,3S,4R,5R)-5-(2-amino-6-oxo-1H-purin-9-yl)-2,4-difluoro-3-hydroxy-4-methyl-tetrahydrofuran-2-yl]methoxy-hydroxy-phosphoryl]phosphono hydrogen phosphate metabolite formation in liver at 9.69 mg/kg, po measured at 4 hrs post dose by LC-MS/MS analysis; format: ADME, organism-based, Canis lupus familiaris; conditions: in vivo
How it was run: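 Male non-naïve beagle dogs (n=2 per time point), fasted overnight, single oral dose of 9.69 mg/kg (5 mg/kg parent nucleoside equivalent) as a solution in 40% PEG400 in water. Animals anesthetized with pentobarbital before liver collection. Liver NTP measured by negative-ion LC-MS/MS against standards spiked into blank liver homogenate.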

[12] = Prodrug activation in human hepatocytes assessed as [[(2S,3S,4R,5R)-5-(2-amino-6-oxo-1H-purin-9-yl)-2,4-difluoro-3-hydroxy-4-methyl-tetrahydrofuran-2-yl]methoxy-hydroxy-phosphoryl]phosphono hydrogen phosphate metabolite formation at 0.5 to 50 uM incubated for 24 hrs by LC-MS/MS analysis; format: ADME, cell-based, Hepatocyte
How it was run: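 Primary human hepatocytes from three donors, acclimated overnight at 37 °C, 5% CO2, incubated 24 h across a range of extracellular compound concentrations. Cells washed with cold saline and lysed in 70/30 methanol/water. Intracellular NTP measured by negative-ion LC-MS/MS against standards spiked into untreated hepatocyte lysate; mean ± standard deviation reported.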

[13] = Cytotoxicity against human HuH7 cells incubated for 8 days by cellTiter-Glo assay; format: cell-based, Huh-7; how it was run: as §1
[14] = Selectivity index, ratio of CC50 for human HuH7 cells infected with HCV con1 subgenomic replicon to EC50 for HCV con1 subgenomic replicon; format: toxicity; conditions: read-out: Ratio CC50/EC50
How it was run: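 Ratio of CC50 (CellTiter-Blue viability after 3 days) to EC50 (HCV RNA by QRT-PCR). Both were measured in Huh-7 Con1 subgenomic replicon cells in DMEM with 2% FBS and 0.5% DMSO at 37 °C.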

[15] = Prodrug activation in human hepatocytes assessed as nucleoside monophosphate metabolite formation per million cells incubated for 24 hrs; format: ADME, cell-based, Hepatocyte; how it was run: as §2

CCOc1nc(N)nc2c1ncn2[C@@H]1O[C@](F)(COP(=O)(N[C@@H](C)C(=O)OC(C)C)Oc2ccccc2)[C@@H](O)[C@@]1(C)F (stereo partly specified)
EC50 (Hepatitis C virus): 0.014 µM | CC50 at 192 h [1]: > 100 µM | CC50 at 192 h [2]: > 100 µM | Drug metabolism [3]: Metabolite_Notdetected | t1/2 [4]: 11.2 h | CC50 at 192 h [5]: 10 µM | CC50 at 192 h [6]: > 100 µM | Time [7]: 2 to 16 h | CC50 at 72 h [8]: > 100 µM | Drug metabolism [9]: 271 pmol | CC50 at 192 h [10]: 92 µM | Drug metabolism [11]: 11.2 µM | Drug metabolism [12]: Metabolite_Detected | CC50 at 192 h [13]: > 100 µM | selectivity ratio [14]: > 7000 | Drug metabolism [15]: 89 pmol
